Converted amounts (≈) assume the structure as drawn. The source made the active and inactive calls. No cut-off for these calls is given here.
Columns and labels:
Staphylococcus aureus [1] = assay: Antibacterial activity against methicillin-resistant Staphylococcus aureus 2884; assay type: functional
Staphylococcus aureus [2] = assay: Antibacterial activity against methicillin-resistant Staphylococcus aureus 2884 isolate at 5 ug by disc diffusion method; assay type: functional; settings: read-out: IZ
In short: (§1)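 Disk diffusion on 100-mm Mueller-Hinton agar plates inoculated with a 0.5 McFarland suspension. Disks: oxacillin 5 μg, cefoxitin 30 μg, ceftobiprole 30 μg, amoxicillin-clavulanic acid 20/10 μg, ofloxacin 5 μg, imipenem 10 μg. Inhibition zone diameters were read per CLSI and CASFM guidelines.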

Staphylococcus aureus [3] = assay: Antibacterial activity against methicillin-resistant Staphylococcus aureus 2884 isolate by disc diffusion method; assay type: functional; in short: as §1
Staphylococcus aureus [4] = assay: Antibacterial activity against oxacillin-dependent methicillin-resistant Staphylococcus aureus 2884D isolate at 5 ug by disc diffusion method; assay type: functional, organism-based; in short: as §1
Staphylococcus aureus [5] = assay: Antibacterial activity against methicillin-resistant Staphylococcus aureus 2884 isolate at 30 ug by disc diffusion method; assay type: functional, organism-based; in short: as §1
Staphylococcus aureus [6] = assay: Antibacterial activity against oxacillin-dependent methicillin-resistant Staphylococcus aureus 2884D isolate; assay type: functional
Staphylococcus aureus [7] = assay: Antibacterial activity against oxacillin-dependent methicillin-resistant Staphylococcus aureus 2884D isolate assessed as decrease in log bacterial count at >= 256 ug/ml; assay type: functional
Staphylococcus aureus [8] = assay: Antibacterial activity against methicillin-resistant Staphylococcus aureus 2884 isolate assessed as decrease in log bacterial count at 1 ug/ml; assay type: functional
Staphylococcus aureus [9] = assay: Effect on blaZ gene expression in oxacillin-dependent methicillin-resistant Staphylococcus aureus 2884D isolate at 0.5 ug/ml by RT-PCR; assay type: functional, organism-based
In short: (§2)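 TaqMan real-time RT-PCR on RNA from exponential-phase cells grown with or without 0.5 μg/ml oxacillin; the dependent strain was also grown on blood agar without oxacillin. Each reaction used 25 ng total RNA, 500 nM primers and 100 nM probe. Cycling: 48°C 30 min, 95°C 10 min, then 40 × (95°C 15 s, 60°C 1 min). Quantified by C_T against a standard curve, expressed relative to 16S; triplicate runs.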

Staphylococcus aureus [10] = assay: Effect on blaZ gene expression in oxacillin-dependent methicillin-resistant Staphylococcus aureus 2884D isolate at 0.5 ug/ml in presence of blood agar by RT-PCR; assay type: functional, organism-based; in short: as §2
Staphylococcus aureus [11] = assay: Induction of blaR1 gene expression in methicillin-resistant Staphylococcus aureus 2884 isolate by RT-PCR; assay type: functional, organism-based; in short: as §2
Staphylococcus aureus [12] = assay: Induction of blaI mRNA expression in methicillin-resistant Staphylococcus aureus 2884 isolate by RT-PCR; assay type: functional, organism-based; in short: as §2
Staphylococcus aureus [13] = assay: Induction of blaI mRNA expression in oxacillin-dependent methicillin-resistant Staphylococcus aureus 2884D isolate by RT-PCR; assay type: functional, organism-based; in short: as §2
Staphylococcus aureus [14] = assay: Decrease in PBP2 gene expression in oxacillin-dependent methicillin-resistant Staphylococcus aureus 2884D isolate by RT-PCR; assay type: functional, organism-based; in short: as §2
Staphylococcus aureus [15] = assay: Effect on vraSR gene expression in oxacillin-dependent methicillin-resistant Staphylococcus aureus 2884D isolate in presence of blood agar by RT-PCR; assay type: functional, organism-based; in short: as §2
Staphylococcus aureus [16] = assay: Induction of blaR1 gene expression in oxacillin-dependent methicillin-resistant Staphylococcus aureus 2884D isolate by RT-PCR; assay type: functional, organism-based; in short: as §2

`CO[C@@]1(NC(=O)Cc2cccs2)C(=O)N2C(C(=O)O)=C(COC(N)=O)CS[C@@H]21` (single isomer, unassigned) [CEFOXITIN] was tested, and the MIC (Staphylococcus aureus [1]) was 32 µg/mL (≈ 74.9 µM) and the zone of inhibition at 5 µg/disc (Staphylococcus aureus [2]) was 13 mm.

For `Nc1nc(/C(=N/O)C(=O)N[C@@H]2C(=O)N3C(C(=O)O)=C(/C=C4\CCN([C@@H]5CCNC5)C4=O)CS[C@H]23)ns1` [CEFTOBIPROLE], the MIC (Staphylococcus aureus [1]) was 2 µg/mL (≈ 3.74 µM) and the “inhibition zone (IZ)” value (Staphylococcus aureus [3]) was 34 mm.

`C[C@@H](O)[C@H]1C(=O)N2C(C(=O)O)=C(SCCNC=N)C[C@H]12` [IMIPENEM ANHYDROUS] was tested, and the MIC (Staphylococcus aureus [1]) was 8 µg/mL (≈ 26.7 µM).

`CC1COc2c(N3CCN(C)CC3)c(F)cc3c(=O)c(C(=O)O)cn1c23` (stereo unspecified) [OFLOXACIN] was tested, and the Activity (Staphylococcus aureus [4]) was “inactive”, the zone of inhibition at 5 µg/disc (Staphylococcus aureus [2]) was 15 mm and the Activity (Staphylococcus aureus [5]) was “inactive”.

In the case of `Cc1onc(-c2ccccc2)c1C(=O)N[C@@H]1C(=O)N2[C@@H]1SC(C)(C)[C@@H]2C(=O)O` [OXACILLIN], the MIC (Staphylococcus aureus [1]) is reported as 64 µg/mL (≈ 159 µM), the MIC (Staphylococcus aureus [6]) is reported as no less than 256 µg/mL and the CFU/ml (Staphylococcus aureus [7]) is reported as 3. The CFU/ml (Staphylococcus aureus [8]) was 4, the zone of inhibition at 5 µg/disc (Staphylococcus aureus [2]) was 15 mm and the Activity (Staphylococcus aureus [9]) was “inactive”. For the same compound, the Activity (Staphylococcus aureus [10]) was “inactive”, the Activity (Staphylococcus aureus [11]) was “inactive” and the Activity (Staphylococcus aureus [12]) was “Active”. For the same compound, the Activity (Staphylococcus aureus [13]) was “inactive”, the Activity (Staphylococcus aureus [14]) was “Active” and the Activity (Staphylococcus aureus [15]) was “inactive”. For the same compound, the Activity (Staphylococcus aureus [16]) was “Active”.
